{
  "source": "paper PMC9165588",
  "about": "(European journal of medicinal chemistry, 2022)",
  "key": {"[1]": {"biological_target": "T1, HAT domain (1195-1673) of human p300 (Homo sapiens, UniProt Q09472)", "T1 sequence (Q09472 1195-1673)": "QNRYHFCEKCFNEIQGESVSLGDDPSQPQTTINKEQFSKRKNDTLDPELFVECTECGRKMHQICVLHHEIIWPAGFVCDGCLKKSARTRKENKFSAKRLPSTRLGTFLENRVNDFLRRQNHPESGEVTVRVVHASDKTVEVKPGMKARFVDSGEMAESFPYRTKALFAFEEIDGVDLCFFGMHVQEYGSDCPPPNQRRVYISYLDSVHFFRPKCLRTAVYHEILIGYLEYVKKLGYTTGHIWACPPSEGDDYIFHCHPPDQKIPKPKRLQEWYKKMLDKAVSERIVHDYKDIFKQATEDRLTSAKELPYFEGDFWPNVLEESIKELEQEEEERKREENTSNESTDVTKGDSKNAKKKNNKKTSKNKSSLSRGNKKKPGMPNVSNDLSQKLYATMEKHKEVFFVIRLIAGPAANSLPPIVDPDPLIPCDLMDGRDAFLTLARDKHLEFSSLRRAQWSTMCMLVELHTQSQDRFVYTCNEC", "assay": "p300 HAT inhibition assay", "type": "biochemical", "conditions": "for inhibitory activity against p300 HAT (in words): initial screen at 10 μM; for inhibition at 10 µM: read-out: inhibition of p300 HAT at 10 μM"}, "Kasumi-1 leukemia cells": {"system": "Kasumi-1 leukemia cells", "assay": "Western blot of cellular histone H3 lysine acetylation", "type": "cell-based, human", "conditions": "Kasumi-1 cells, 12h, 5 and 10 μM", "in_short": "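Kasumi-1 cells (10⁶ per well) were exposed to test compound at various concentrations for 12 h. Total histones were extracted with a kit, and 2 μg protein was resolved by SDS-PAGE and transferred to PVDF. Blots were probed with antibodies to H3K9Ac, H3K18Ac, H3K27Ac and total H3, then an anti-rabbit IgG secondary.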"}, "[2]": {"biological_target": "T2, binding between p300 HAT and histone H4 (Homo sapiens, UniProt Q09472)", "T2 sequence (Q09472 1195-1673)": "T1 sequence (Q09472 1195-1673)", "assay": "ALPHA assay of p300 HAT-histone H4 peptide binding"}, "LSD1 [3]": {"biological_target": "T3, LSD1 (Homo sapiens, UniProt O60341)", "conditions": "read-out: IC50 against LSD1; cited from earlier work"}, "PCAF": {"biological_target": "PCAF (Homo sapiens, UniProt Q92831)", "sequence (Q92831 whole entry)": "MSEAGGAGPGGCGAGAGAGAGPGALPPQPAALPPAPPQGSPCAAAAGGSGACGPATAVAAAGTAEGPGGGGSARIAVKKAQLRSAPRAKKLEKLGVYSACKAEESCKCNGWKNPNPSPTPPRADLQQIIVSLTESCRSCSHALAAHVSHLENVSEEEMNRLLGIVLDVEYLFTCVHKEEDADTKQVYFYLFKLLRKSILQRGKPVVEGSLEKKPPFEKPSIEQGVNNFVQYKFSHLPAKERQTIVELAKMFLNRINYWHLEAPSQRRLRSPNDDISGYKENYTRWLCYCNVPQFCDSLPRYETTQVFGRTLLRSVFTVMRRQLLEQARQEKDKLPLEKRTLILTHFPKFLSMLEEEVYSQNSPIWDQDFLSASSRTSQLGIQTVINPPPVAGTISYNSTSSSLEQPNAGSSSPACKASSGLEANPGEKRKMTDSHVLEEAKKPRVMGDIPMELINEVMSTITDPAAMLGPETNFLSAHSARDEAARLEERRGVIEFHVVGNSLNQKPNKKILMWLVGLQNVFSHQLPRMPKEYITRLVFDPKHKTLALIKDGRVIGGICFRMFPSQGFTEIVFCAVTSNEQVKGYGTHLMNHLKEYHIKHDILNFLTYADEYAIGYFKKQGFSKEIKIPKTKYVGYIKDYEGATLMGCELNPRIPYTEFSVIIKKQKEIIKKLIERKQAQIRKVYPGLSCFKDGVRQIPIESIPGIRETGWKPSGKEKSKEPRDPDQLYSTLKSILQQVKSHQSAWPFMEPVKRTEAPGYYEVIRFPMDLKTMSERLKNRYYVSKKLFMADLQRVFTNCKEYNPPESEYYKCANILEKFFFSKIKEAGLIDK", "assay": "PCAF HAT inhibition assay", "type": "biochemical", "in_short": "(§1)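 Radiometric acetyltransfer assay. HAT enzyme (10 nM) was preincubated with test compound for 10 min at 25 °C in 50 mM phosphate buffer, pH 7.0, with 0.01% Brij-35. After 30 min at 25 °C, stopped with 6 N formic acid. Spotted on P81 paper, washed 3× in 50 mM NaHCO₃, scintillation counted.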"}, "Myst3": {"biological_target": "Myst3 (Homo sapiens, UniProt Q92794)", "sequence (Q92794 whole entry)": "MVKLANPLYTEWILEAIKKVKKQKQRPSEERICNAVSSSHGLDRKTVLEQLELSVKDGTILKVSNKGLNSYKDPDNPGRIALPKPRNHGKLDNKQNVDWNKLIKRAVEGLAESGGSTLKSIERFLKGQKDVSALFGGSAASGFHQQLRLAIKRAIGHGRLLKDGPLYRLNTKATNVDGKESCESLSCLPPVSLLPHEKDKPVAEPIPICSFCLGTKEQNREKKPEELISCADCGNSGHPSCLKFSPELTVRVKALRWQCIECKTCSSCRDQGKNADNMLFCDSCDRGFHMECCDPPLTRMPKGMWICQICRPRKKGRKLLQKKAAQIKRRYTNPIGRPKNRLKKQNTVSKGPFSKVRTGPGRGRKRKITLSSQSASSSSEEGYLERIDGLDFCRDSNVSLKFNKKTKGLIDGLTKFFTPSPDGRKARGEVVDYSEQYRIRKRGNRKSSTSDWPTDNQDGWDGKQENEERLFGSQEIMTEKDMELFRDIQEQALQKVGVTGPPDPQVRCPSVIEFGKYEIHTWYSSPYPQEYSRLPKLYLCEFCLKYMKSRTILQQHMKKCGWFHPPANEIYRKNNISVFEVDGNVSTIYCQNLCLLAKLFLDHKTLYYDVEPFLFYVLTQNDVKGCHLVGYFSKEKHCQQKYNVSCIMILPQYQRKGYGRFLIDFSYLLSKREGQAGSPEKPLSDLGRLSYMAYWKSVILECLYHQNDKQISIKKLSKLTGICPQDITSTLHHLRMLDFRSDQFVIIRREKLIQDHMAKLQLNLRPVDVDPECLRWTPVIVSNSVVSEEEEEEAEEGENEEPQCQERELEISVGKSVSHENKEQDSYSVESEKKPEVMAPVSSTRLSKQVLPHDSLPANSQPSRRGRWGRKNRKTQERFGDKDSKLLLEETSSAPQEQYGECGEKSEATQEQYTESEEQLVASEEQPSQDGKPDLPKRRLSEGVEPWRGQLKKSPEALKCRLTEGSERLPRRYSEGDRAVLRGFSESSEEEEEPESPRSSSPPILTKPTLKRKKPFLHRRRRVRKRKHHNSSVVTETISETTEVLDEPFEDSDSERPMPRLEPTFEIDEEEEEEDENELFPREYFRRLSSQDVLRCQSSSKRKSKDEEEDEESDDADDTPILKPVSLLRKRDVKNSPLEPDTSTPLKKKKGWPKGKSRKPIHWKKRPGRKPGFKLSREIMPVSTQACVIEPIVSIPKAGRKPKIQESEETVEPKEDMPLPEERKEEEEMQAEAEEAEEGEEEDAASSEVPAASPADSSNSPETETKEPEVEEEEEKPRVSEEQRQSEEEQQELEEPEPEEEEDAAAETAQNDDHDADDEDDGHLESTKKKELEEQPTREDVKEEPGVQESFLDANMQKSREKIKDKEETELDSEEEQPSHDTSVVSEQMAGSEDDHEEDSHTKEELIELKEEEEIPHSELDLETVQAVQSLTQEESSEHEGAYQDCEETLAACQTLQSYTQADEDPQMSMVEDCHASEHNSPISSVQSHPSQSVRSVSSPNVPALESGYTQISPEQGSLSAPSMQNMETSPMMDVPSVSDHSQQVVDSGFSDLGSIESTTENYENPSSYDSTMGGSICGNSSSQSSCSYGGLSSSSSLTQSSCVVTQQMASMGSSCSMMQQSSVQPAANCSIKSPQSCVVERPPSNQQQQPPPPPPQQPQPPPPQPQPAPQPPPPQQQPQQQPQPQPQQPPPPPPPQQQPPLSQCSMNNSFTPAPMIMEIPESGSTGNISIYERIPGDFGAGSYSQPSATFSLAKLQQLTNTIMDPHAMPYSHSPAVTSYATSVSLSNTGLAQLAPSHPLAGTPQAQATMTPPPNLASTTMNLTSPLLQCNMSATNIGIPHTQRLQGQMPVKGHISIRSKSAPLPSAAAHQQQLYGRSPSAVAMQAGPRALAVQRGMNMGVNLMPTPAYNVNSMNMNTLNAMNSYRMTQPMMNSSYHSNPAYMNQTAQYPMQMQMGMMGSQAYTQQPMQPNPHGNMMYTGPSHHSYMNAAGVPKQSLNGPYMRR", "assay": "Myst3 HAT inhibition assay", "type": "biochemical", "in_short": "as §1"}, "LSD1 [4]": {"biological_target": "T3, LSD1", "assay": "LSD1 inhibition", "type": "biochemical"}, "MCF-7": {"system": "MCF-7", "conditions": "read-out: Antiproliferative activity EC50; cited from earlier work"}, "PANC-1": {"system": "PANC-1", "conditions": "read-out: Antiproliferative activity EC50; cited from earlier work"}, "MDA-PANC-28": {"system": "MDA-PANC-28", "conditions": "read-out: Antiproliferative activity EC50; cited from earlier work"}},
  "note": "“Also recorded” adds a separate entry of the source. Counter-ions that a name gives are not always drawn.",
  "data": [
    {"smiles": "CC(=O)NCCOc1cnc(-c2ccc(Br)cc2)c(-c2ccc(Br)cc2)n1", "note": "[Compound 10, N-(2-((5,6-bis(4-bromophenyl)pyrazin-2-yl)oxy)ethyl)acetamide hydrochloride]", "values": [
      {"measurement": "inhibitory activity against p300 HAT (in words)", "setting": "[1]", "result": "inactive"}
    ]},
    {"smiles": "N#Cc1ccc(-c2ncc(OCC3CCNCC3)nc2-c2ccc(Br)cc2)cc1", "note": "[Compound 23]", "values": [
      {"measurement": "inhibitory activity against p300 HAT (in words)", "setting": "[1]", "result": "failed to improve the inhibitory activity"}
    ]},
    {"smiles": "NCc1ccc(-c2ncc(OCC3CCNCC3)nc2-c2ccc(CN)cc2)cc1", "note": "[Compound 27, ((5-(Piperidin-4-ylmethoxy)pyrazine-2,3-diyl)bis(4,1-phenylene))dimethanamine Hydrochloride]", "values": [
      {"measurement": "activity enhancement against p300 HAT compared to compound 3", "setting": "[1]; relative to compound 3", "result": "~ 2 fold"},
      {"measurement": "acetylation of H3K9 in cells", "setting": "Kasumi-1 leukemia cells", "result": "dose-dependently inhibit"},
      {"measurement": "acetylation of H3K18 in cells", "setting": "Kasumi-1 leukemia cells", "result": "not significantly affected"},
      {"measurement": "acetylation of H3K27 in cells", "setting": "Kasumi-1 leukemia cells", "result": "dose-dependently inhibit"}
    ]},
    {"smiles": "NCCOc1cnc(-c2ccc(Br)cc2)c(-c2ccc(Br)cc2)n1", "note": "[Compound 8, 2-((5,6-bis(4-bromophenyl)pyrazin-2-yl)oxy)ethan-1-amine hydrochloride]", "values": [
      {"measurement": "inhibitory activity against p300 HAT (in words)", "setting": "[1]", "result": "weak inhibitors"}
    ]},
    {"smiles": "Brc1ccc(-c2ncc(OCC3CCNCC3)nc2-c2ccc(Br)cc2)cc1", "note": "[Compound 3]", "values": [
      {"measurement": "effect on p300 HAT-histone H4 binding (in words)", "setting": "[2]", "result": "can dose-dependently disrupt the binding"},
      {"measurement": "IC50", "setting": "LSD1 [3]", "result": 52.4, "unit": "µM"}
    ]},
    {"smiles": "c1cc(-c2ccc(-c3ncc(OCC4CCNCC4)nc3-c3ccc(-c4ccoc4)cc3)cc2)co1", "note": "[Compound 29, 2,3-bis(4-(Furan-3-yl)phenyl)-5-(piperidin-4-ylmethoxy)pyrazine hydrochloride]", "values": [
      {"measurement": "mode of inhibition against cofactor Ac-CoA", "setting": "[1]; IC50 versus Ac-CoA 1 - 50 μM", "result": "likely non-competitive against the enzyme cofactor Ac-CoA"},
      {"measurement": "mode of inhibition against substrate histone", "setting": "[1]; IC50 versus histone peptide 2 - 100 μM", "result": "competitive against the substrate histone"},
      {"measurement": "more activity against p300 HAT than initial lead compound 3", "setting": "[1]; relative to compound 3", "result": "> 4", "unit": "×"},
      {"measurement": "inhibition of PCAF activity at 100 μM (in words)", "setting": "PCAF", "result": "did not significantly inhibit"},
      {"measurement": "inhibition of Myst3 activity at 100 μM (in words)", "setting": "Myst3", "result": "did not significantly inhibit"},
      {"measurement": "inhibition of LSD1 activity at 100 μM (in words)", "setting": "LSD1 [4]", "result": "did not significantly inhibit"},
      {"measurement": "effect on p300 HAT-histone H4 binding (in words)", "setting": "[2]", "result": "can dose-dependently disrupt the binding"},
      {"measurement": "acetylation of H3K9 in cells", "setting": "Kasumi-1 leukemia cells", "result": "almost depleted"},
      {"measurement": "acetylation of H3K18 in cells", "setting": "Kasumi-1 leukemia cells", "result": "significantly inhibited"},
      {"measurement": "acetylation of H3K27 in cells", "setting": "Kasumi-1 leukemia cells", "result": "almost depleted"}
    ]},
    {"smiles": "N#Cc1ccc(-c2nc(OCC3CCNCC3)cnc2-c2ccc(Br)cc2)cc1", "note": "[Compound 22]", "values": [
      {"measurement": "inhibitory activity against p300 HAT (in words)", "setting": "[1]", "result": "failed to improve the inhibitory activity"}
    ]},
    {"smiles": "c1ccc(-c2ccc(-c3ncc(OCC4CCNCC4)nc3-c3ccc(-c4ccccn4)cc3)cc2)nc1", "note": "[Compound 30, 5-(Piperidin-4-ylmethoxy)-2,3-bis(4-(pyridin-2-yl)phenyl)pyrazine hydrochloride]", "values": [
      {"measurement": "inhibition at 10 µM", "setting": "[1]", "result": "37 to 39", "unit": "%"}
    ]},
    {"smiles": "c1ccc(-c2cc(OCC3CCNCC3)cnc2-c2ccccc2)cc1", "note": "[Compound 1, 5,6-diphenyl-3-(piperidin-4-ylmethoxy)pyridine]", "values": [
      {"measurement": "IC50", "setting": "LSD1 [3]", "result": "> 100", "unit": "µM"}
    ]},
    {"smiles": "CNCCOc1cnc(-c2ccc(Br)cc2)c(-c2ccc(Br)cc2)n1", "note": "[Compound 9, 2-((5,6-bis(4-bromophenyl)pyrazin-2-yl)oxy)-N-methylethan-1-amine hydrochloride]", "values": [
      {"measurement": "inhibitory activity against p300 HAT (in words)", "setting": "[1]", "result": "weak inhibitors"}
    ]},
    {"smiles": "Cc1ccc(-c2ncc(OCC3CCNCC3)cc2-c2ccc(CO)cc2)cc1", "note": "[Compound 2]", "values": [
      {"measurement": "IC50", "setting": "LSD1 [3]", "result": "> 100", "unit": "µM"}
    ]},
    {"smiles": "NCCCOc1cnc(-c2ccc(Br)cc2)c(-c2ccc(Br)cc2)n1", "note": "[Compound 6, 3-((5,6-bis(4-bromophenyl)pyrazin-2-yl)oxy)propan-1-amine hydrochloride]", "values": [
      {"measurement": "effect on p300 HAT-histone H4 binding (in words)", "setting": "[2]", "result": "not significantly inhibited"},
      {"measurement": "disruption of p300 HAT-histone H4 binding at 100 μM (in words)", "setting": "[2]; 100 μM", "result": "did not significantly disrupt the binding"},
      {"measurement": "acetylation of H3K9 in cells", "setting": "Kasumi-1 leukemia cells", "result": "did not significantly reduce"},
      {"measurement": "acetylation of H3K18 in cells", "setting": "Kasumi-1 leukemia cells", "result": "did not significantly reduce"},
      {"measurement": "acetylation of H3K27 in cells", "setting": "Kasumi-1 leukemia cells", "result": "did not significantly reduce"}
    ]},
    {"smiles": "c1cc(-c2ccc(-c3ncc(OCC4CCNCC4)nc3-c3ccc(-c4ccncc4)cc3)cc2)ccn1", "note": "[Compound 31, 5-(Piperidin-4-ylmethoxy)-2,3-bis(4-(pyridin-4-yl)phenyl)pyrazine hydrochloride]", "values": [
      {"measurement": "inhibition at 10 µM", "setting": "[1]", "result": "37 to 39", "unit": "%"}
    ]},
    {"smiles": "CNC(=O)Nc1ccc2c(c1)CC[C@@]21OC(=O)N(CC(=O)N(Cc2ccc(F)cc2)[C@@H](C)C(F)(F)F)C1=O", "note": "[Compound A-485]", "values": [
      {"measurement": "effect on p300 HAT-histone H4 binding (in words)", "setting": "[2]", "result": "not significantly inhibited; also recorded: did not affect the p300 HAT-histone H4 interaction"},
      {"measurement": "EC50", "setting": "MCF-7", "result": "> 30", "unit": "µM"},
      {"measurement": "EC50", "setting": "PANC-1", "result": "> 30", "unit": "µM"},
      {"measurement": "EC50", "setting": "MDA-PANC-28", "result": "> 30", "unit": "µM"}
    ]}
  ]
}
